Data taken from ChEMBL document CHEMBL4393678, “Novel Tetrahydroquinazolinamines as Selective Histamine 3 Receptor Antagonists for the Treatment of Obesity” (J Med Chem, 2019).
Active and inactive are the calls of the source. The calls are words filed in the database; no cut-off is given here.

What was measured:
[1] = molecular target: T1, Muscarinic acetylcholine receptor M1 (Homo sapiens) (UniProt P11229); assay: Agonist activity at M1R (unknown origin) expressed in HEK293 cells harboring luc2P/NFAT-RE plasmid at 10 uM after 6 to 8 hrs by luciferase reporter gene assay; type: cell-based
T1 sequence (whole entry): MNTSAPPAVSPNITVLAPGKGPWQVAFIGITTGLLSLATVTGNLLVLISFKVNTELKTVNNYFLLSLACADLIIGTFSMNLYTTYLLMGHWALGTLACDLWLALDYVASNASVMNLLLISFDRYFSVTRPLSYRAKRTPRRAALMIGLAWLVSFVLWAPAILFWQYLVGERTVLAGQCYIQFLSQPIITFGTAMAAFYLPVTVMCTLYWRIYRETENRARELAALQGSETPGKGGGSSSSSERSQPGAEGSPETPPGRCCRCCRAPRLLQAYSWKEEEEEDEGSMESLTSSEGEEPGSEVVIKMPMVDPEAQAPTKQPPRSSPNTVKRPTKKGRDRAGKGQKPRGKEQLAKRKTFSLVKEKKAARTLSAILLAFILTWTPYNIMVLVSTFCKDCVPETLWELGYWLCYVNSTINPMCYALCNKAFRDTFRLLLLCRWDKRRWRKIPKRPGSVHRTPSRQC
In short: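 NFAT-RE luciferase assay in HEK293T cells transiently co-transfected with luc2P/NFAT-RE plasmid and receptor plasmid. Cells plated in DMEM and incubated overnight at 37 °C, 5% CO₂. Compounds and reference ligands applied for 6-8 h. Luciferase read after adding Bright-Glo substrate (1 mg/ml final).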

[2] = Ratio of AUClast in C57BL/6J mouse brain assessed as 4-(2-Amino-8-methyl-5,6,7,8-tetrahydroquinazolin-4-yl)phenol level to AUClast in C57BL/6J mouse serum assessed as 4-(2-Amino-8-methyl-5,6,7,8-tetrahydroquinazolin-4-yl)phenol level; type: ADME
In short: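 Male C57BL/6J mice (6–8 weeks) were fasted 12–16 h, then given a single oral dose of 20 mg/kg as a 2.5 mg/mL suspension in 1% gum acacia/water (n=5 per time point). Serum and brain (homogenised 1:6 in PBS) were sampled up to 24 h. Parent and demethylated metabolite were measured by LC-MS/MS (range 0.25–200 ng/mL). AUC ran to the last observation.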

Mus musculus [3] = assay: Anti-obesity activity in high fat diet-induced obese C57BL/6J mouse model assessed as reduction in body weight at 10 mg/kg, po measured up to 39 days; type: functional, organism-based
Mus musculus [4] = assay: Anorexic effect in high fat diet-induced obese C57BL/6J mouse model assessed as reduction in cumulative food intake at 10 mg/kg, po pretreated for 30 mins followed by food addition measured after 4 hrs relative to control; type: functional; set-up: scale not given: the % may be the effect or the level left
In short: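 Male C57BL/6J mice on high-fat diet, starved 12 h (8 am–8 pm) with water available, housed singly. Oral dose in 5% gum acacia in normal saline, vehicle group alongside. Food given 30 min after dosing, and cumulative intake measured over the 4 h night phase (9 pm–1 am). One-way ANOVA with Newman-Keuls test.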

Mus musculus [5] = assay: Anti-obesity activity in high fat diet-induced obese C57BL/6J mouse model assessed as change in LDL level at 10 to 20 mg/kg, po measured after 6 weeks; type: functional, organism-based
In short: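 At the end of treatment (six weeks HFD, four weeks db/db), mice euthanized with avertin 350 mg/kg. Blood taken by cardiac puncture into 3.8% sodium citrate. Plasma separated at 4000 rpm and stored at -80 °C. TG, TC, HDLc and LDLc measured on a bio-analyzer.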

Mus musculus [6] = assay: Anti-obesity activity in 16 hrs fasted db/db-induced obese […] mouse model assessed as reduction in body weight at 20 mg/kg, po measured after 4 weeks; type: functional, organism-based

## COc1ccc(-c2nc(N)nc3c2CCCC3C)cc1 (racemic)
[1]
  Activity: inactive
[2]
  Ratio AUC: 6.1%
Mus musculus [3]
  Activity: inactive
Mus musculus [4]
  Activity: 26%
Mus musculus [5]
  Activity: inactive
Mus musculus [6]
  Activity: Active
